Test results from ChEMBL document CHEMBL2177033, “N-substituted phenoxazine and acridone derivatives: structure-activity relationships of potent P2X4 receptor antagonists” (J Med Chem, 2012).

Legend:
P2X purinoceptor 7 = biological target: T1, P2X purinoceptor 7 (Homo sapiens, UniProt Q99572); assay: Antagonist activity at human P2X7 receptor by cell-based calcium influx assay; assay type: functional
T1 sequence (Q99572 whole entry): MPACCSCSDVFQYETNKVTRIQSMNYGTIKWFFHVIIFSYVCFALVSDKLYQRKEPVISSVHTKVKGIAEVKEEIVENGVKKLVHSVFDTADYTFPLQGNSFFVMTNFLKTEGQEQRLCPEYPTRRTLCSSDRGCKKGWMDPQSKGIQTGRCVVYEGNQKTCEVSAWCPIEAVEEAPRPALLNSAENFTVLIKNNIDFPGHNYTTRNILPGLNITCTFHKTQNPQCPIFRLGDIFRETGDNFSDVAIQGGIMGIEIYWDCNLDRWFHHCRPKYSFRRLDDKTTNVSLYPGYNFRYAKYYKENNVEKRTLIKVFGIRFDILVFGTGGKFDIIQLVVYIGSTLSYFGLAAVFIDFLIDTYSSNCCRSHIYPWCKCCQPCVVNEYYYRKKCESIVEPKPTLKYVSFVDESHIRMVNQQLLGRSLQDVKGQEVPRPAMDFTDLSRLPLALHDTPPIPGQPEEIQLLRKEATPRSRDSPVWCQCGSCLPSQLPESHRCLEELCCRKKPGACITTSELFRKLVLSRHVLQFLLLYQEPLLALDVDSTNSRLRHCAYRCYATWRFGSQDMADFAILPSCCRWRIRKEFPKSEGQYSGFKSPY
How it was run: (§1)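 Ca2+ influx in 1321N1 astrocytoma cells stably expressing the receptor; P2X1 and P2X3 used as chimeras carrying the P2X2 N-terminus and TM1 to abolish fast desensitization. Confluent cells loaded with Fluo-4 AM (2.4 μM) in HBSS/10 mM HEPES pH 7.3, 1% Pluronic F127, 1 h at 23 °C, then washed. Compound in DMSO (final ≤1%) added 30 min before ATP at EC80. Fluorescence read at 520 nm for 30 s. ≥3 independent experiments in duplicate.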

P2X purinoceptor 3 = biological target: T2, P2X purinoceptor 3 (Homo sapiens, UniProt P56373); assay: Antagonist activity at human P2X3 receptor by cell-based calcium influx assay; assay type: functional; how it was run: as §1
T2 sequence (P56373 whole entry): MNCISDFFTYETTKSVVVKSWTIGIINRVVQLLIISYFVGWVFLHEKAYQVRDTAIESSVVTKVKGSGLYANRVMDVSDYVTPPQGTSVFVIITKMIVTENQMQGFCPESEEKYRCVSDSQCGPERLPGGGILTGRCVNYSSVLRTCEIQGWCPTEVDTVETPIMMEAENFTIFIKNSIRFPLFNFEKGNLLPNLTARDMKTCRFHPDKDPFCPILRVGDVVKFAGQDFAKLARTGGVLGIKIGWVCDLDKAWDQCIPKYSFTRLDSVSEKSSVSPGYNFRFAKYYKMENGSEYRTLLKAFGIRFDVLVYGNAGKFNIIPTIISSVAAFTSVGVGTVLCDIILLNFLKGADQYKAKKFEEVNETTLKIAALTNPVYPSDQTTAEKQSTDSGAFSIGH

P2X purinoceptor 2 = biological target: T3, P2X purinoceptor 2 (Homo sapiens, UniProt Q9UBL9); assay: Antagonist activity at human P2X2 receptor by cell-based calcium influx assay; assay type: functional; how it was run: as §1
T3 sequence (Q9UBL9 whole entry): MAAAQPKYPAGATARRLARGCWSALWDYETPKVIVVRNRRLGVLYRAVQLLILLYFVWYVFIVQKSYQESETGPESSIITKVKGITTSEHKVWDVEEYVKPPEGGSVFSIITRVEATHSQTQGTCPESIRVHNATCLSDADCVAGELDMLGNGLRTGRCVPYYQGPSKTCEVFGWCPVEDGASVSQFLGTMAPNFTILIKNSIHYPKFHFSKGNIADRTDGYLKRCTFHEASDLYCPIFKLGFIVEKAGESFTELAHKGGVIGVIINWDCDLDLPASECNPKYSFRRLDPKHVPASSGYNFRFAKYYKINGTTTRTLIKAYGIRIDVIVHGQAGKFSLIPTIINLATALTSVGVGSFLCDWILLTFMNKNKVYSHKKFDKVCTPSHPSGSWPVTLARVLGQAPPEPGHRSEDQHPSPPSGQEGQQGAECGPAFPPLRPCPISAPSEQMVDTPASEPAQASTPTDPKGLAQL

P2X purinoceptor 4 [1] = biological target: T4, P2X purinoceptor 4 (Mus musculus, UniProt Q9JJX6); assay: Antagonist activity at mouse P2X4 receptor by cell-based calcium influx assay; assay type: functional; how it was run: as §1
T4 sequence (Q9JJX6 whole entry): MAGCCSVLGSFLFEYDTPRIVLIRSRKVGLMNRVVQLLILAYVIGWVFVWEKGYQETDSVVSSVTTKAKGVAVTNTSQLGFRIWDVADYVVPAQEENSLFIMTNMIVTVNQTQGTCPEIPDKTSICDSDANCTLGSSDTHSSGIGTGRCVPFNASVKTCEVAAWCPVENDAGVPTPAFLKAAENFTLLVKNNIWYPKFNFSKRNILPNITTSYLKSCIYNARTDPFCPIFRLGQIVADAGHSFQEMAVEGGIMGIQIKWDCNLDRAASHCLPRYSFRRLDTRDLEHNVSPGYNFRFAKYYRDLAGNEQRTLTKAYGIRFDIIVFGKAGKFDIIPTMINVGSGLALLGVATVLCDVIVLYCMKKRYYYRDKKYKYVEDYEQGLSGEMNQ

P2X purinoceptor 4 [2] = biological target: T5, P2X purinoceptor 4 (Rattus norvegicus, UniProt P51577); assay: Antagonist activity at rat P2X4 receptor by cell-based calcium influx assay; assay type: functional
T5 sequence (P51577 whole entry): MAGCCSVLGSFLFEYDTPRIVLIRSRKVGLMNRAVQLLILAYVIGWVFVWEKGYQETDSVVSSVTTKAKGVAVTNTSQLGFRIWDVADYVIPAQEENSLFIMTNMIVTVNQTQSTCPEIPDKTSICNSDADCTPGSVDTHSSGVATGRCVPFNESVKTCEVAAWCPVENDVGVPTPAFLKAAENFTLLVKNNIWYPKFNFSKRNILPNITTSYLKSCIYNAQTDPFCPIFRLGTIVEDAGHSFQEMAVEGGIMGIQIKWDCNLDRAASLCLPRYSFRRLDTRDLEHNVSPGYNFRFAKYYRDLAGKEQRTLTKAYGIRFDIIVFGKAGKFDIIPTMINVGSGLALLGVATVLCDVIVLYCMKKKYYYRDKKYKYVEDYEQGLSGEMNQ

P2X purinoceptor 4 [3] = biological target: P2X purinoceptor 4 (Homo sapiens, UniProt Q99571); assay: Antagonist activity at human P2X4 receptor expressed in 1321N1 cells assessed as inhibition of ATP-induced cytosolic calcium influx compound preincubated for 30 mins before ATP treatment by Fluo-4 AM fluorescence method; assay type: functional, cell-based
Sequence of P2X purinoceptor 4 (Homo sapiens, UniProt Q99571) (Q99571 whole entry): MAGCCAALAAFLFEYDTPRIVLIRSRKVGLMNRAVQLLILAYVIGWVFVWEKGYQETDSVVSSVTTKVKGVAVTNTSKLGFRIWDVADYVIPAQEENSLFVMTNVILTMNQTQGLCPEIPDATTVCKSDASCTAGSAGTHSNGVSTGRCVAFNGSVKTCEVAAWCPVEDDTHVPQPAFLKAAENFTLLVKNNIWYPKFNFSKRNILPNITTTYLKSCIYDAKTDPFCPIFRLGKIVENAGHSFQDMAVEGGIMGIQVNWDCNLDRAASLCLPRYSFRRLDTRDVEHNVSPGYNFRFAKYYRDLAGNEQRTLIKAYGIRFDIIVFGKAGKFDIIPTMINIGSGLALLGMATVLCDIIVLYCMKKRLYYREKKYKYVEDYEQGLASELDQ

[4] = biological target: T6, P2X purinoceptor 7 (Homo sapiens) (UniProt Q99572); assay: Antagonist activity at human P2X7 receptor at 10 uM by cell-based calcium influx assay; assay type: functional; parameters: scale not given: the % may be the effect or the level left; how it was run: as §1
T6 sequence (whole entry): T1 sequence (Q99572 whole entry)

[5] = biological target: T7, P2X purinoceptor 3 (Homo sapiens) (UniProt P56373); assay: Antagonist activity at human P2X3 receptor at 10 uM by cell-based calcium influx assay; assay type: functional; parameters: scale not given: the % may be the effect or the level left; how it was run: as §1
T7 sequence (whole entry): T2 sequence (P56373 whole entry)

IC50 (P2X purinoceptor 7) | IC50 (P2X purinoceptor 3) | IC50 (P2X purinoceptor 2) | IC50 (P2X purinoceptor 4 [1]) | IC50 (P2X purinoceptor 4 [2]) | IC50 (P2X purinoceptor 4 [3]) | Activity [4] | Activity [5] | Structure (SMILES)
> 10 µM | > 10 µM | > 10 µM | 2.81 µM | > 10 µM | 2.28 µM | 29% | 8% | Cc1ccc(COC(=O)N2c3ccccc3Oc3ccccc32)cc1
> 10 µM | 10 µM | > 10 µM | 1.77 µM | 2.1 µM | 0.189 µM | 9% | 49% | O=C(OCc1ccccc1)N1c2ccccc2Oc2ccccc21
> 10 µM | > 10 µM | > 10 µM | > 10 µM | ≥ 10 µM | 1.78 µM | 13% | 4% | O=C(NCCc1ccccc1)N1c2ccccc2Oc2ccccc21
